From PubChem BioAssay
In the library only some 5.1% were active in any assay of this set; here they are far more common.
APP 5'UTR act – activators of APP 5'UTR luciferase reporter, primary screen, SH-SY5Y cells | SH-SY5Y APP 5'UTR luciferase reporter, luminescence; zero percent = DMSO vehicle wells | activation, % at 2 µM | 190,000 compounds, 1% hits;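 active means activation above a set limit, based on mean plus 3 SD of controls, cut at about 140% in these data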
STAT1 activator – STAT1 signaling activators, primary screen, cell-based, HTS, luciferase reporter. NIH 3T3 STAT1-luciferase reporter, IFN-gamma, luminescence; 100% = IFN-gamma alone, no compound. activation (% of control), % at 5.5 µM. 200,000 compounds, 2.6% hits;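 active means activation above the screen-wide mean activation plus 3 SD, cut at about 130% in these data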
NF-kB expr up – activators of NF-kB expression in neurons, primary screen, cell-based, HTS | human neuronal cells, NF-kB reporter expression; hits give high values | fold change at 12.5 µM | 190,000 compounds, 1.6% hits | AID 1239, 2008; in the data active means fold change above about 3.3
STAT1 inh – STAT1 signaling inhibitors, primary screen, cell-based, HTS, luciferase reporter | NIH 3T3 STAT1-luciferase reporter, IFN-gamma, luminescence | inhibition, % at 5.5 µM | 200,000 compounds, 0.35% hits | AID 920, 2007;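 active means inhibition above a set limit, the mean inhibition across all tested compounds plus 3 SD, cut at about 34% in these data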
STAT3 act – IL-6 driven STAT3 reporter potentiators, primary screen, U3A cells, luciferase, luminescence, MLSCN library | IL-6 STAT3-luciferase reporter; 100% = signal with IL-6 EC80 alone | activation (% of control), % at 5.6 µM | 190,000 compounds, 0.91% hits | AID 871, 2007;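 active means activation above the screen-wide mean of compound activation plus 3 SD, cut at about 130% in these data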
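Assay system – human STAT1-deficient U3A cells with stable STAT3-luciferase reporter · Also added – IL-6 (33 ng/mL) · Schedule – compound 1 h, then IL-6 6 h at 37 °C · Technique – reporter luminescence signal · Evaluation – % activation versus median of IL-6-stimulated wells · Benchmarks – IL-6-only wells as 100% reference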
STAT3 blocker – IL-6 driven STAT3 reporter inhibitors, primary screen, U3A cells, luciferase, luminescence, MLSCN library | 190,000 compounds, 0.89% hits | inhibition, % at 5.5 µM | IL-6 STAT3-luciferase reporter; host cell line lacks STAT1;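 active means inhibition above the mean inhibition across all screened compounds plus 3 SD, cut at about 44% in these data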
Of the large screens only hits and unclear results are named; the others gave an inactive call.

N=C1N(/N=C/c2ccccc2)C(=Nc2ccccc2)C(=S)N1c1ccccc1	STAT1 activator 132
CCN1CCN(c2ccc(NC(=O)c3ccc([N+](=O)[O-])o3)cc2Cl)CC1	STAT1 activator 148
Fc1ccc(-c2nnc(-c3ccc(Cl)cc3)o2)cc1	STAT1 activator 135.0, NF-kB expr up 4.2
COCC(C)n1c(C)cc(C(=O)COC(=O)/C=C/c2cccc(F)c2)c1C (configuration not stated)	none
Cc1nc(Nc2nc3ccccc3o2)nc(C)c1C	APP 5'UTR act 143
N#Cc1cnc(Nc2nc3ccccc3o2)nc1-c1ccccc1	none
O=c1c(-c2cc3ccccc3o2)[n+]([O-])c2ccccc2n1OCc1ccccn1	STAT1 activator 142
Nc1ccn(Cc2ccc(F)cc2)n1	none
Cc1ccc(NC(=O)CSc2nc3c([nH]c4ccccc43)c(=O)n2C)cc1	none
CCCCNC(=O)COC(=O)c1c2c(nc3ccccc13)/C(=C/c1cccs1)CC2	none
Nc1nc(CSc2n[nH]c(-c3ccccc3)n2)nc(Nc2ccccc2)n1	none
CCOC(=O)c1cnn(-c2ccc(C(F)(F)F)cn2)c1N	STAT1 activator 144.7
O=C(CSc1nccn1-c1ncc(C(F)(F)F)cc1Cl)c1ccc(Br)cc1	STAT1 activator 130.4, STAT3 act 161.7
Cc1nonc1CN(C)C(=O)CC1C(=O)NCCN1Cc1ccccc1C(F)(F)F (configuration not stated)	none
COCCCNC(=S)N(Cc1ccccc1)Cc1ccccc1	none
CCN1/C(=C/C(C)=C/c2sc3ccccc3[n+]2CC)Sc2ccccc21	STAT1 inh 45, STAT3 blocker 96
O=C(CC(SCCO)c1ccc2c(c1)OCO2)c1cccs1 (configuration not stated)	STAT1 activator 132
N/C(=N\OC(=O)/C=C/c1ccccc1Cl)c1ccccn1	NF-kB expr up 4.1, STAT1 inh 43, STAT3 blocker 69
O=C(NCC1COc2ccccc2O1)c1ccc(Cl)cc1 (configuration not stated)	STAT1 activator 140.1
COC(=O)C1=C(C)NC(C)=C(C(=O)OC)C1c1ccc(N(C)C)cc1	NF-kB expr up 3.7
Cc1ccc(C(=O)Nc2ccc3nc(C)sc3c2)s1	APP 5'UTR act 167, STAT1 activator 141, NF-kB expr up 6.6
CCc1cccc(Nc2cnn(C34C[C@@H]5C[C@@H](CC(CC(=O)O)(C5)C3)C4)c(=O)c2Cl)c1	STAT1 activator 138
Cc1ccc(O)c(NC(=O)c2noc3c2CCCCC3)c1	APP 5'UTR act 212, NF-kB expr up 9.8
CCOC(=O)c1c(C)nc2c(c1-c1cc(OC)c(OC)c(OC)c1)C(=O)c1ccccc1-2	none
CCn1nnnc1SCC(=O)c1ccc2c(c1)OCCO2	none
O=C1CC2C(=O)NCCN2C(=NC(=O)c2ccc(Cl)cc2)N1 (configuration not stated)	none
COc1cccc(C(=O)Nc2ccccc2F)c1	STAT1 activator 132
NC(=O)C1(N2CCCCC2)CCN(c2nc(-c3ccc(Br)cc3)cs2)CC1	none
O=C(NNC(=O)C1CC2CCC1C2)c1sc2ccccc2c1Cl (configuration not stated)	STAT1 activator 130
O=C(Nc1ccc2c(c1)OCCO2)c1cnc2ccccn2c1=O	STAT1 activator 154 (no result: NF-kB expr up)
O=C(Nc1ccc2c(c1)CCC2)c1ccc(Cl)nc1	STAT1 activator 162.9, NF-kB expr up 4, STAT3 act 137.1
O=C1NCC2=C1C(c1ccc(Br)cc1)Nc1ccccc1N2 (configuration not stated)	none
CCC(=O)N1CCN(c2ccccc2NC(=O)c2ccc(-c3cccc([N+](=O)[O-])c3)o2)CC1	none
O=C(O)c1cn(Cc2ccccc2)nc1-c1cccnc1	none
Cc1ccc(-c2nc(CN(C)Cc3ccc4nccnc4c3)c(C)o2)s1	none
CNc1nc(-c2ccc3c(c2)CCN3C(=O)CC(C)(C)C)c(C)s1	none
Cc1cccc(C)c1N(CC(=O)N/N=C/c1cc(Br)c(C)o1)S(C)(=O)=O	none
O=C(COc1ccc(Cl)cc1Cl)Nc1c(-c2cccs2)nc2ccccn12	none
CCOC(=O)C1=C(C)NC(SCC(=O)Nc2cc(C)on2)=C(C#N)C1c1cccs1 (configuration not stated)	STAT1 inh 51
CCc1ccc(C(=O)COC(=O)c2cccnc2Cl)cc1	none
NC(=O)c1ccc(NC(=O)c2ccc3c(c2)OCO3)cc1	STAT1 activator 139
CCOC(=O)N1CCc2c(sc3c2c(=O)n(Cc2ccccc2)c(=O)n3Cc2cccc(C)c2)C1	none
